According to ChEMBL document CHEMBL5376013, “Design, synthesis and biological evaluation of novel morpholinopyrimidine-5-carbonitrile derivatives as dual PI3K/mTOR inhibitors” (RSC Med Chem, 2024):

Experiments:
SW-620 = assay: Antitumor activity against human SW-620 cells assessed as growth inhibition at 10 uM relative to control; type: functional; conditions: read-out: GI
In short: (§1)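 Drug exposure 48 h at 37 °C, 5% CO2. Adherent cells fixed with cold TCA (10% final), suspension cells with TCA (16% final). Stained with 0.4% SRB in 1% acetic acid, dissolved in 10 mM Tris, A515. Growth relative to time-zero and untreated control.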

M14 = assay: Antitumor activity against human M14 cells assessed as growth inhibition at 10 uM relative to control; type: functional; conditions: read-out: GI
In short: (§2)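 After drug addition, plates were incubated 48 h at 37 °C under 5% CO2. Adherent cells were fixed with cold TCA (10% final, 60 min, 4 °C) and suspension cells with 16% final TCA. Staining used 0.4% SRB in 1% acetic acid, solubilized in 10 mM trizma, read at A515. Percent growth was calculated from time-zero, control and treated absorbances.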

KM12 = assay: Antitumor activity against human KM12 cells assessed as growth inhibition at 10 uM relative to control; type: functional; conditions: read-out: GI; in short: as §2
MDA-MB-468 = assay: Antitumor activity against human MDA-MB-468 cells assessed as growth inhibition at 10 uM relative to control; type: functional; conditions: read-out: GI; in short: as §2
HOP-92 = assay: Antitumor activity against human HOP-92 cells assessed as growth inhibition at 10 uM relative to control; type: functional; conditions: read-out: GI; in short: as §2
SF-295 = assay: Antitumor activity against human SF-295 cells assessed as growth inhibition at 10 uM relative to control; type: functional; conditions: read-out: GI; in short: as §2
RPMI-8226 = assay: Antitumor activity against human RPMI-8226 cells assessed as growth inhibition at 10 uM relative to control; type: functional; conditions: read-out: GI; in short: as §2
Malme-3M = assay: Antitumor activity against human Malme-3M cells assessed as growth inhibition at 10 uM relative to control; type: functional; conditions: read-out: GI; in short: as §2
OVCAR-3 = assay: Antitumor activity against human OVCAR-3 cells assessed as growth inhibition at 10 uM relative to control; type: functional; conditions: read-out: GI; in short: as §2
UACC-257 = assay: Antitumor activity against human UACC-257 cells assessed as growth inhibition at 10 uM relative to control; type: functional; conditions: read-out: GI; in short: as §1
HOP-62 = assay: Antitumor activity against human HOP-62 cells assessed as growth inhibition at 10 uM relative to control; type: functional; conditions: read-out: GI; in short: as §2
HCT-116 = assay: Antitumor activity against human HCT-116 cells assessed as growth inhibition at 10 uM relative to control; type: functional; conditions: read-out: GI; in short: as §2
SNB-75 = assay: Antitumor activity against human SNB-75 cells assessed as growth inhibition at 10 uM relative to control; type: functional; conditions: read-out: GI; in short: as §1
OVCAR-4 = assay: Antitumor activity against human OVCAR-4 cells assessed as growth inhibition at 10 uM relative to control; type: functional; conditions: read-out: GI; in short: as §2
SR [1] = assay: cells; conditions: Homo sapiens
SR [2] = assay: Induction of cell cycle arrest in human SR cells assessed as cell aggregates incubated for 24 hrs by PI staining based flow cytometry analysis (reference value: 1.47%); type: functional
SR [3] = assay: Induction of cell cycle arrest in human SR cells assessed as accumulation of cells at G2/M phase incubated for 24 hrs by PI staining based flow cytometry analysis (reference value: 8.57%); type: functional
[4] = target: T1, Serine/threonine-protein kinase mTOR (Homo sapiens, UniProt P42345); assay: Inhibition of mTOR (unknown origin) incubated for 1 hr by ELISA analysis
In short: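 Glutathione-coated plate loaded with mTOR substrate (1 h, room temperature). mTOR with compound in 2X kinase assay buffer, 30 min at 30 °C, then stop solution. Phospho-p70S6K-T389 detected by primary antibody, then HRP conjugate (1 h each), TMB, A450 with 540 or 595 nm reference.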

SR [5] = assay: Induction of cell cycle arrest in human SR cells assessed as accumulation of cells at S phase incubated for 24 hrs by PI staining based flow cytometry analysis (reference value: 38.42%); type: functional
SR [6] = assay: Induction of cell cycle arrest in human SR cells assessed as accumulation of cells at G1 phase incubated for 24 hrs by PI staining based flow cytometry analysis (reference value: 53.01%); type: functional
SR [7] = assay: Induction of apoptosis in human SR cells assessed as late apoptotic cells incubated for 24 hrs by AnnexinV-FITC/propidium iodide staining based flow cytometry (Rvb =0.18%); type: functional
[8] = Cytotoxicity against human PCS-800-011 cells assessed as inhibition of cell growth by MTT assay; type: toxicity, cell-based
SR [9] = assay: Induction of apoptosis in human SR cells assessed as necrotic cells incubated for 24 hrs by AnnexinV-FITC/propidium iodide staining based flow cytometry (Rvb =0.92%); type: functional
SR [10] = assay: Induction of cell cycle arrest in human SR cells assessed as accumulation of cells at pre-G phase incubated for 24 hrs by PI staining based flow cytometry analysis (reference value: 1.39%); type: functional
SR [11] = assay: Induction of cell cycle arrest in human SR cells assessed as cell debris incubated for 24 hrs by PI staining based flow cytometry analysis (reference value: 1.93%); type: functional
[12] = target: Phosphatidylinositol 4,5-bisphosphate 3-kinase catalytic subunit alpha isoform (Homo sapiens, UniProt P42336); assay: Inhibition of PI3Kalpha (unknown origin)
Sequence of Phosphatidylinositol 4,5-bisphosphate 3-kinase catalytic subunit alpha isoform (P42336 whole entry, canonical isoform): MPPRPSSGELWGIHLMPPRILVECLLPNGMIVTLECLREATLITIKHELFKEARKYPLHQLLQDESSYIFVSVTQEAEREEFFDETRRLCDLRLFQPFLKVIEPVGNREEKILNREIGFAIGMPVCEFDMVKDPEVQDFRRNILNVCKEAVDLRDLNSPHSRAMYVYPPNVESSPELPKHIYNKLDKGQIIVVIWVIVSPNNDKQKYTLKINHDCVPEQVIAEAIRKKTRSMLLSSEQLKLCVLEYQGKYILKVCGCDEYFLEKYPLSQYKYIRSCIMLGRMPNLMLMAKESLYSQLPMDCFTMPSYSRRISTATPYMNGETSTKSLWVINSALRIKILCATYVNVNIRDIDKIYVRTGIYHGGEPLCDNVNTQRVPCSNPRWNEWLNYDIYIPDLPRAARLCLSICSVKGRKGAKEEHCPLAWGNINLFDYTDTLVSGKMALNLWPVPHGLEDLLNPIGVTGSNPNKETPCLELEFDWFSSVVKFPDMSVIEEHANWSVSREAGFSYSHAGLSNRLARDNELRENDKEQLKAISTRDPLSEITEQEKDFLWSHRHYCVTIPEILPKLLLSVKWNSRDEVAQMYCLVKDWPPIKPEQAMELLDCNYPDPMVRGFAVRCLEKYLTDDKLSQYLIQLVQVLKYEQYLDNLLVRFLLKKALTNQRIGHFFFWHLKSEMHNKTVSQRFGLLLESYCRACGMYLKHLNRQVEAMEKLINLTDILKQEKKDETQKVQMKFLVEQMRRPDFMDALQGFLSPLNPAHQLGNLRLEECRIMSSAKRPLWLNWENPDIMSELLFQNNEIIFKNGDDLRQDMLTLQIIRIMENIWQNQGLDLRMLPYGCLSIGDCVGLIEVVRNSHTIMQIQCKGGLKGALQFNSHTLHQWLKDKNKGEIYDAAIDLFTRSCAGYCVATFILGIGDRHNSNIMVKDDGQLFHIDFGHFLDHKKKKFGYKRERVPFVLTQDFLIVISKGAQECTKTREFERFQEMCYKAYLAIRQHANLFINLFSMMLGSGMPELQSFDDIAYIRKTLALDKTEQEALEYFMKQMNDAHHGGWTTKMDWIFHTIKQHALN
In short: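 Inhibitor preincubated 10 min before PIP2 substrate in kinase reaction buffer (25 µl final), 1 h reaction. Product detected by competition with biotinylated PIP3 for GRP1, with SA-HRP and TMB colour.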

SR [13] = assay: Induction of apoptosis in human SR cells assessed as early apoptotic cells incubated for 24 hrs by AnnexinV-FITC/propidium iodide staining based flow cytometry (Rvb =0.29%); type: functional
[14] = target: T1, Serine/threonine-protein kinase mTOR; assay: Inhibition of mTOR in human SR cells by Western blot analysis; type: cell-based

Structure (SMILES) | IC50 (SR [1]) [µM] | IC50 [4] [µM] | inhibition of growth at 10 µM (SW-620) [%] | inhibition of growth at 10 µM (M14) [%] | inhibition of growth at 10 µM (KM12) [%] | inhibition of growth at 10 µM (MDA-MB-468) [%] | inhibition of growth at 10 µM (HOP-92) [%] | inhibition of growth at 10 µM (SF-295) [%] | inhibition of growth at 10 µM (RPMI-8226) [%] | inhibition of growth at 10 µM (Malme-3M) [%] | inhibition of growth at 10 µM (OVCAR-3) [%] | inhibition of growth at 10 µM (UACC-257) [%] | inhibition of growth at 10 µM (HOP-62) [%] | inhibition of growth at 10 µM (HCT-116) [%] | inhibition of growth at 10 µM (SNB-75) [%] | inhibition of growth at 10 µM (OVCAR-4) [%] | Activity (SR [2]) [%] | Activity (SR [3]) [%] | Activity (SR [5]) [%] | Activity (SR [6]) [%] | further results
N#Cc1c(-c2ccc(Cl)cc2)nc(N/N=C/c2cccc([N+](=O)[O-])c2)nc1N1CCOCC1 |  |  | < 1 | 16.4 | < 1 | 26.1 | 28.7 | < 1 | 43.4 | < 1 | 11.2 | < 1 | < 1 | 20.1 | 33.4 | 22.3 |  |  |  |  | 
N#Cc1c(-c2ccc(Cl)cc2)nc(N/N=C/c2ccco2)nc1N1CCOCC1 |  |  | 17.8 | 28.6 | < 1 | 69.1 | 59.4 | 26.2 | 33.5 | 57.6 | 33.4 | < 1 | 33.6 | 23.9 | 89.7 | 54.4 |  |  |  |  | 
N#Cc1c(-c2ccc(Cl)cc2)nc(N/N=C/c2ccc[nH]2)nc1N1CCOCC1 | 0.77 |  | 10.8 | < 1 | 63.5 | 21.8 | 31.1 | 41.6 | 93.6 | < 11.1 | 54.4 | 12.1 | 58.4 | < 1 | < 1 | 25.9 |  |  |  |  | 

Further lines, with some results ahead:

IC50 (SR [1]) [µM] | IC50 [4] [µM] | Structure (SMILES) | inhibition of growth at 10 µM (SW-620) [%] | inhibition of growth at 10 µM (M14) [%] | inhibition of growth at 10 µM (KM12) [%] | inhibition of growth at 10 µM (MDA-MB-468) [%] | inhibition of growth at 10 µM (HOP-92) [%] | inhibition of growth at 10 µM (SF-295) [%] | inhibition of growth at 10 µM (RPMI-8226) [%] | inhibition of growth at 10 µM (Malme-3M) [%] | inhibition of growth at 10 µM (OVCAR-3) [%] | inhibition of growth at 10 µM (UACC-257) [%] | inhibition of growth at 10 µM (HOP-62) [%] | inhibition of growth at 10 µM (HCT-116) [%] | inhibition of growth at 10 µM (SNB-75) [%] | inhibition of growth at 10 µM (OVCAR-4) [%] | Activity (SR [2]) [%] | Activity (SR [3]) [%] | Activity (SR [5]) [%] | Activity (SR [6]) [%] | further results
0.09 | 2.85 | N#Cc1c(-c2ccc(Cl)cc2)nc(N/N=C/c2cccc(O)c2)nc1N1CCOCC1 | 35.2 | 33.4 | 24 | 12.6 | 36.7 | < 1 | 62.6 | < 1 | 22.3 | < 1 | 21.2 | 42.1 | 53.9 | < 1 | 1.61 | 33.77 | 26.95 | 39.28 | Activity (SR [7]): 19.19%; IC50 [8]: 44.5 µM; Activity (SR [9]): 9.61%; Activity (SR [10]): 31.4%; Activity (SR [11]): 2.24%; IC50 [12]: 1.27 µM; Activity (SR [13]): 2.61%
0.35 |  | COc1cc(/C=N/Nc2nc(-c3ccc(Cl)cc3)c(C#N)c(N3CCOCC3)n2)cc(OC)c1OC | 10.3 | 48.8 | 31.2 | 32.1 | 59.1 | 13.8 | 74.6 | < 1 | 25.9 | < 1 | 10.2 | 55.4 | 48.9 | 11.2 |  |  |  |  | 
0.1 | 0.83 | N#Cc1c(-c2ccc(Cl)cc2)nc(N/N=C/c2cccc(Cl)c2)nc1N1CCOCC1 | 46.7 | 15.4 | < 1 | 14.9 | 10.7 | < 1 | 35 | < 1 | 12.6 | 28.4 | < 1 | 29.2 | 19.9 | < 1 | 1.51 | 37.64 | 29.41 | 32.95 | IC50 [14]: 0.103 µM; Activity (SR [7]): 27.96%; IC50 [8]: 17.5 µM; Activity (SR [9]): 12.76%; Activity (SR [10]): 44.26%; Activity (SR [11]): 1.96%; IC50 [12]: 0.17 µM; Activity (SR [13]): 3.54%
